Compound activity deposited in PubChem BioAssay by several laboratories.
Only some compounds are listed: those with a hit (about 2.1% of all), similar ones and a draw of the others.
Scp1 inh = inhibitors of human Scp-1 phosphatase | Recombinant Scp1, phosphopeptide, malachite green phosphate absorbance | inhibition, % at 20 µM | 0.88% of 340,000 active;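 active = inhibition above about 50% at 20 µM, limit read from the data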
Target sequence (Q9GZU7 76-261 limits assumed): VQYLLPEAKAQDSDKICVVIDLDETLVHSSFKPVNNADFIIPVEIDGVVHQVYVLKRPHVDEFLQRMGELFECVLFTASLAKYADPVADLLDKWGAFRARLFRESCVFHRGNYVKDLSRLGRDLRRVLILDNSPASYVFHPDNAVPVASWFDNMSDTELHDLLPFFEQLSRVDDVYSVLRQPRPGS
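Material – SCP-1 phosphatase catalytic domain, residues 76-261 · Buffer or medium – Acidic Tris acetate buffer with magnesium and detergent · Also added – Phospho 17-mer peptide substrate · Compound – single 20 µM dose, 1% DMSO · Times – 45 min room-temperature reaction, 5 min colour, 30 min stabiliser · Technique – Phosphate-binding colour reagent, absorbance read at 630 nm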
STEP block = inhibitors of human striatal-enriched phosphatase STEP; P54829; recombinant STEP, OMFP fluorogenic substrate, fluorescence; inhibition, % at 20 µM; 0.25% of 360,000 active; AID 588621;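 active = inhibition at 20 µM, scaled per plate between control wells, above about 37%, limit read from the data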
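Measure: Control-normalized % inhibition with plate pattern correction | Test system: STEP phosphatase, cell-free reaction | Medium: pH 6.0 Bis-Tris with DTT and Tween 20 | Technique: Fluorescence, 480/540 nm | Times: Reaction 20 min, ambient temperature | Doses: Single compound dose of 20 µM, 1% DMSO final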
SUMO1 PPI mod = SUMO1-SIM interaction modulation | P63165 | SUMO1 binding to a labelled peptide, TR-FRET, 1 h | inhibition, % at 20 µM | 0.33% of 360,000 active; in the data active = inhibition above about 37%
Target sequence (P63165 whole entry, looked up): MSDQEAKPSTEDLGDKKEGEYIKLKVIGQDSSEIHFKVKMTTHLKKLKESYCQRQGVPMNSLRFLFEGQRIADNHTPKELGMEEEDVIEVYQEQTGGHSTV
LMPTP block = LMPTP (human) inhibition; 0.22% of 360,000 active; recombinant LMPTP-A, OMFP fluorogenic substrate, fluorescence intensity; inhibition, % at 20 µM;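 active = compounds that cut the enzyme signal by at least half of the control window in the single-dose screen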
Target sequence (P24666 whole entry, looked up): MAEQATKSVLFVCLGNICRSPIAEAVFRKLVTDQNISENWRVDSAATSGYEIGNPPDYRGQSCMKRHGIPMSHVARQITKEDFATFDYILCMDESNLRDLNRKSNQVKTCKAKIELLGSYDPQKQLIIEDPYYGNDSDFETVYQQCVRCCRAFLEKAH
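Test system – LMPTP-A enzyme · Amount – LMPTP-A at 0.625 nM final in the reaction · Buffer or medium – Bis-Tris pH 6.0, DTT, detergent · Reagent – OMFP 400 µM · Doses – single 20 µM dose · Schedule – reaction 50 min, room temperature, dark · Detection – fluorescence intensity of OMFP turnover product · Evaluation – percent inhibition versus substrate-only and uninhibited controls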
DNMT1 inh = inhibitors of human DNMT1; P26358; DNMT1 molecular beacon, Hinp1I cleavage, fluorescence; inhibition (reported as % activation of signal), % at 10 µM; 0.83% of 360,000 active; in the data active = inhibition above about 50%
GRK2 aptamer HTS = inhibitors of human GRK2 displacing RNA aptamer | P25098 | bead flow cytometry, FAM-aptamer displacement from GRK2 | inhibition of aptamer binding, % at 10 µM | 0.59% of 330,000 active | AID 488847;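 active = inhibition of aptamer binding above 40%, roughly 3 SD of noise, on plates passing a quality check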;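 note: median bead fluorescence of bound FAM aptamer so fluorescent compounds give negative values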
Each line names hits and unclear results; the compound was inactive in the other large screens.

O=C(O)CCN1C(=O)/C(=C/c2cn(-c3ccccc3)nc2-c2cccs2)SC1=S	STEP block 73.9, LMPTP block 80.9 (no result: GRK2 aptamer HTS)
Cc1ccc(C)c(C(=O)CN2Cc3ccccc3C2=O)c1	SUMO1 PPI mod 46
O=c1[nH]c(CN2CCN(S(=O)(=O)/C=C/c3ccccc3)CC2)nc2ccccc12	none
CCCS(=O)(=O)NC(=O)C1(C)CCCN(C(=O)c2cncc(Br)c2)C1 (centres undefined)	none (no result: Scp1 inh, GRK2 aptamer HTS)
CCCCCCC(=O)Nc1nc(C)c(-c2csc(Nc3cc(Cl)ccc3C)n2)s1	SUMO1 PPI mod 87.3
O=C1C(Nc2ccccc2)=C/C(=N/S(=O)(=O)c2cccs2)c2ccccc21	DNMT1 inh 68
Cc1ccn2cc(-c3ccc4c(c3)NC(=O)CO4)nc2c1	SUMO1 PPI mod 53.9
CCOC(=O)[C@]12CCC=C1N(Cc1ccc3c(c1)OCO3)C(=O)[C@H](CC(=O)NCC13CC4CC(CC(C4)C1)C3)C2	none (no result: Scp1 inh, STEP block, DNMT1 inh, GRK2 aptamer HTS)
Cc1ccc(S(=O)(=O)NCC(=O)N(CC(=O)NCc2ccco2)Cc2ccccc2)cc1	none
CCCCn1nnnc1C(c1cc2ccccc2o1)N1CCN(c2cc(C)nc3ccccc23)CC1 (centres undefined)	LMPTP block 78 (no result: Scp1 inh, STEP block, DNMT1 inh, GRK2 aptamer HTS)
N#CCC(=O)Nc1ccc(C(=O)OCC(=O)c2ccc3c(c2)NC(=O)CO3)cc1	SUMO1 PPI mod 84
COc1cccc(C=Cc2nccc3ccccc23)c1OC	none (no result: Scp1 inh, GRK2 aptamer HTS)
Cc1ccc(S(=O)(=O)/N=C2\C=C(Nc3cccc(C(=O)O)c3)C(=O)c3ccccc32)cc1	DNMT1 inh 60
CCOC(=O)N1CCC(NC(=O)C(NS(=O)(=O)c2cccc3nsnc23)c2ccccc2)CC1 (centres undefined)	SUMO1 PPI mod 46.0
Cc1ccc(NC(=O)C2CCN(S(=O)(=O)c3cnc[nH]3)CC2)cc1C	none
OCCN1CCN(c2ncnc3c2ncn3[C@H]2CN(Cc3cccc(C(F)(F)F)c3)C[C@@H](CO)O2)CC1	none (no result: Scp1 inh, GRK2 aptamer HTS)
COc1ccc(Cl)cc1Nc1nc(-c2sc(NC(=O)C(C)(C)C)nc2C)cs1	SUMO1 PPI mod 87.5
O=C(C=P(c1ccccc1)(c1ccccc1)c1ccccc1)c1ccccc1-c1ccccc1C(=O)C=P(c1ccccc1)(c1ccccc1)c1ccccc1	LMPTP block 58.6 (no result: GRK2 aptamer HTS)
CCCCCC#CCC#CCC#CCC#CCCCC(=O)O	GRK2 aptamer HTS 50 (no result: Scp1 inh, STEP block, SUMO1 PPI mod, LMPTP block, DNMT1 inh)
O=C(NCc1ccccc1Cl)c1[nH]c(C(F)(F)F)nc1-c1ccccc1	none (no result: Scp1 inh, GRK2 aptamer HTS)
CC(=O)OC[C@]12CC[C@H]3[C@@](C)(CC[C@H]4C(C)(C)CCC[C@]34C)[C@@H]1CC(C1=CC(=O)OC1O)O2 (some centres undefined)	SUMO1 PPI mod 74, DNMT1 inh 58 (no result: Scp1 inh, GRK2 aptamer HTS)
COC(=O)[C@]12CCCCC=C1N(Cc1cccc3ccccc13)C(=O)[C@H](CC(=O)NCCc1ccccc1OC)C2	none (no result: Scp1 inh, STEP block, DNMT1 inh, GRK2 aptamer HTS)
C=CCN1C(=O)/C(=C\C(C)=C\c2ccccc2)SC1=S	none
Cc1ccc(S(=O)(=O)C2(C(=O)NC3CCCCC3C)CC2)cc1 (centres undefined)	none
Cc1ccc(S(=O)(=O)c2nnn3c2nc(NCCCN2CCCC2=O)c2ccccc23)cc1C	SUMO1 PPI mod 56
C=C(CC[C@@H](O)C(C)(C)O)[C@H]1CC[C@]2(C)[C@@H]1CCC1[C@@]3(C)CC[C@H](O)C(C)(C)C3CC[C@]12C (some centres undefined)	none
C[C@@H](CN1C2=NC[C@H](C)N2C[C@H]1Cc1ccc(O)cc1)NC(=O)CCC1CCCCC1	none
COc1ccc(OC)c(NC(=O)COC(=O)CN(C)S(=O)(=O)c2ccc(C)cc2)c1	GRK2 aptamer HTS 100
CCOC(=O)c1cc(-c2ccc(/C=N\n3cnnc3)o2)ccc1Cl	none
N#C/C(=C/c1cccn1-c1cccc(C(=O)O)c1)c1ccc(Cl)cc1	DNMT1 inh 79.9
O=C1CNc2cc(Cl)ccc2N1	none (no result: Scp1 inh, GRK2 aptamer HTS)
COC(=O)C[C@H]1CC[C@@H](NC(=O)c2ccncc2)[C@@H](CO)O1	none (no result: Scp1 inh, STEP block, DNMT1 inh, GRK2 aptamer HTS)
CCN(CC)CCNc1ccc(C)c2sc3ccc(O)cc3c(=O)c12	DNMT1 inh 54 (no result: GRK2 aptamer HTS)
COc1ccc(NC(=O)c2cc(C3CCCCN3S(=O)(=O)c3cccs3)on2)c(C)c1 (centres undefined)	none (no result: Scp1 inh, GRK2 aptamer HTS)
C=CCC[C@H](Cc1ccc(F)cc1)C(=O)OC[C@H](C)NC(=O)[C@@H](CC=C)CC(=O)N[C@H](CO)Cc1ccccc1	none
CC(C)CNc1ncnc2c1ncn2[C@H]1CN(Cc2cccs2)C[C@@H](CO)O1	none (no result: Scp1 inh, GRK2 aptamer HTS)
O=C(O)c1cccc(-n2sc3ccccc3c2=O)c1	Scp1 inh 88
C#CCOCCOCCOCCNc1nc(N2CCN(C(=O)CCCCCCCCCCNC(=O)[C@H]([C@@H](C)CC)n3cc(CCCCN=C(N)N)nn3)CC2)nc(N2CCN(C(=O)CCCCCCCCCCNC(=O)[C@H](CO)n3cc(CCCCCN)nn3)CC2)n1	SUMO1 PPI mod 47.0
CC(C)(CC1(C)NC(=O)NC1=O)OCc1ccccc1 (centres undefined)	none (no result: GRK2 aptamer HTS)
Cc1nc(N=Nc2ccc(O)cc2)n[nH]1	Scp1 inh 81
CC(=O)N1c2ccc(S(=O)(=O)N3CCC(C(=O)Nc4cccc(C)c4)CC3)cc2CC1C (centres undefined)	none
Cc1cc(=O)oc2cc(OCC(=O)c3ccc4c(c3)NC(=O)CO4)ccc12	SUMO1 PPI mod 42
Cc1ccc([N+](=O)[O-])cc1N=Nc1c(C)[nH]n(C(N)=S)c1=O	none
O=C(CN1CCN(S(=O)(=O)c2ccc(F)cc2)CC1)c1ccc(O)c(O)c1	LMPTP block 66
CNC(=O)C1CCC(=O)N1Cc1c[nH]c2ccccc12 (centres undefined)	none (no result: Scp1 inh, GRK2 aptamer HTS)
NC1=NC[C@@H](CC2CCCCC2)N1CCc1cc(C(F)(F)F)cc(C(F)(F)F)c1	DNMT1 inh 62
COC(=O)c1cc2c(n1S(=O)(=O)c1ccc(C)cc1)C(=O)C(=O)c1[nH]cc(C(=O)OCc3ccccc3)c1-2	DNMT1 inh 82 (no result: GRK2 aptamer HTS)
Nc1c(/C=C2/C=CC(=O)C(O)=C2)c(=O)nc2sc(CC(=O)N3CCOCC3)nn12	Scp1 inh 71 (no result: GRK2 aptamer HTS)
CCCC(C(=O)NCc1ccc(OC)cc1)N(Cc1ccco1)C(=O)c1snc(C(N)=O)c1N (centres undefined)	SUMO1 PPI mod 51.2
